The source of these data is ChEMBL document CHEMBL4513216, “Probing the Open Global Health Chemical Diversity Library for Multistage-Active Starting Points for Next-Generation Antimalarials” (ACS Infect Dis, 2020).

The structures appear in SMILES notation.

The series can be described thus: Toxicity liver stage against HepG2, at 10uM. It counts as cell-based. The arrangement: test concentration 10 uM, cell line HepG2-A16-CD81EGFP. Particulars: human, HepG2-A16-CD81EGFP cells; read-out: INHIBITION
In short, it runs like this:
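Uninfected HepG2-A16-CD81EGFP cells, 3 × 10^3 per well, 1536-well, plated on prespotted compound at 10 μM final, parasite-free screening media added to match infected plates; puromycin 10 μM positive, DMSO 0.5% negative; run in parallel with 48 h PbLuc assay at 37 °C, 5% CO2; viability by CellTiter-Glo luminescence, normalized to controls.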
As to `Cc1nn(C)cc1C1CC(=O)Nc2c1cnn2C(C)C` (stereo not given), the cytotoxicity at 10 µM was -4.31%.

As to `COC(=O)CCNC(=O)c1cc(-c2ccc(OC)cc2)nn1C`, the cytotoxicity at 10 µM worked out at 4.75%.

As to `Cc1nn(CCNS(=O)(=O)c2ccccc2)c(C)c1Cl`, the cytotoxicity at 10 µM was -5.26%.

On to `CN1CCN(CC2CC2)C(=O)C12CCN(c1nccs1)CC2`, for which the cytotoxicity at 10 µM is -6.01%.

`CN1Cc2ccccc2CC2(CCN(c3ncccn3)CC2)C1=O`: the cytotoxicity at 10 µM was -7.42%.

With `CN1CCN(Cc2ccco2)Cc2cccnc21`, the cytotoxicity at 10 µM was found to be 2.04%.

For `Cc1nn(C)c2c(=O)n(Cc3ccc(Cl)cc3)nnc12`, the cytotoxicity at 10 µM was -3.02%.

As for `CCn1nc(C)c2nc(C(C)C)nc(NCC(=O)N3CCOCC3)c21`, the cytotoxicity at 10 µM turned out to be 3.07%.

In the case of `Cc1cccc(Cn2ccc(NS(C)(=O)=O)n2)c1`, the cytotoxicity at 10 µM was -6.6%.

With `CCn1cc(N)c(C(=O)NCc2cnn(C)c2)n1`, the cytotoxicity at 10 µM is -0.729%.

With `CC(C)CC(=O)N1CCC(Nc2nc(O)cc(-c3ccsc3)n2)CC1`, the cytotoxicity at 10 µM is 11.3%.

In the case of `CCc1nccn1-c1nccnc1C1CCCN(C(=O)COC)C1` (stereo not given), the cytotoxicity at 10 µM was -21.5%.

For the molecule `O=C(N[C@@H]1CCC[C@@H](N2CCCC2)[C@@H]1O)c1cc2ccccc2[nH]1`, the cytotoxicity at 10 µM was -16.2%.

Take `Cc1ccnc(C2CCN(C(=O)c3cnn(C)c3)C2)n1` (stereo not given): the cytotoxicity at 10 µM is -15%.

In the case of `O=C(c1ccncc1)N1CCC(c2nc(O)cc(-c3ccncc3)n2)C1` (stereo not given), the cytotoxicity at 10 µM is 0.873%.

`CN(C)c1cncc(C2CCN(C(=O)CO)CC2)n1`: the cytotoxicity at 10 µM was -1.37%.

With `O=C(c1ccc(Cl)cc1)N1CCC(N2CCCOC2=O)CC1`, the cytotoxicity at 10 µM is 11.1%.

With `CN1CC(=O)N(C2CCCNC2)Cc2c(NC3CCC3)ncnc21` (stereo not given), the cytotoxicity at 10 µM came out at 3.96%.

`CCn1nnnc1-c1cccc(NCc2nc(C)ccc2O)c1`: the cytotoxicity at 10 µM is -1.71%.

Regarding `CC(C)(C)c1cc(NC(=O)CNC2CCc3ncnn3C2)on1` (stereo not given), the cytotoxicity at 10 µM was found to be 9.03%.

Regarding `Cc1cc(S(C)(=O)=O)c(C)c(S(=O)(=O)NCC2CCCO2)c1` (stereo not given), the cytotoxicity at 10 µM is -8.02%.

In the case of `Cc1nc(CNC(=O)NCCC2=CCCC2)oc1C`, the cytotoxicity at 10 µM is -1.18%.

Turning to `Cc1ccc(S(=O)(=O)CCC(=O)N(C)Cc2cnn(C)c2)cc1`, the cytotoxicity at 10 µM was -2.9%.

With `CC(C)c1ccc2c(c1)CCCN2C(=O)CN(C)S(C)(=O)=O`, the cytotoxicity at 10 µM turned out to be 3.78%.

Consider `O=C(Nc1ccc(Cl)cn1)C1CCN(CCc2ccccn2)CC1`, for which the cytotoxicity at 10 µM is -6.55%.

As for `O=C(Nc1ccc(Cl)cn1)C1CCCN(CCc2ccccn2)C1` (stereo not given), the cytotoxicity at 10 µM was found to be 7.33%.

Consider `NC(=O)C1CCN(c2cncc(-n3cccn3)n2)CC1`, for which the cytotoxicity at 10 µM was 12.5%.

In the case of `CC(C)OCCC(=O)NCCc1csc(N2CCCC2)n1`, the cytotoxicity at 10 µM was -12.9%.

As for `Cc1cccc(C(=O)NCCNCC2CNc3ccnn3C2)c1` (stereo not given), the cytotoxicity at 10 µM was -0.00278%.

Consider `CC(C)C1CN(C(=O)c2ccsc2)CCS1` (stereo not given), for which the cytotoxicity at 10 µM was 2.46%.

With `CCNC(=O)CN1CCN(c2cc(C)nc(-c3ccncc3)n2)CC1`, the cytotoxicity at 10 µM worked out at 5.63%.

As for `O=C(NS(=O)(=O)c1ccc(F)cc1)C1CCOc2ccccc21` (stereo not given), the cytotoxicity at 10 µM was determined as 9.91%.

Consider `Cc1cc2cc(CNC3CCN(CC4CCOC4)CC3)oc2cc1C` (stereo not given), for which the cytotoxicity at 10 µM was -8.14%.

For the molecule `Cc1csc(CNCC(C)c2nc3ccccc3o2)n1` (stereo not given), the cytotoxicity at 10 µM is -15.6%.

In the case of `COCCNS(=O)(=O)c1ccc(CNc2ncccc2C#N)cc1`, the cytotoxicity at 10 µM came to 6.47%.

In the case of `CC(=O)c1ccc(C(=O)N2CCCCC2c2nc[nH]n2)cc1` (stereo not given), the cytotoxicity at 10 µM is -5.3%.

As for `Cc1noc(-c2ccnc(N3CCC(N4CCCC4)CC3)c2)n1`, the cytotoxicity at 10 µM came out at 0.409%.

In the case of `CCc1n[nH]c(=O)c(C(=O)N2CCOC3(CCCC3)C2)c1CC`, the cytotoxicity at 10 µM worked out at 13.3%.

Take `COc1ccccc1NC(=O)NC1(c2noc(CN(C)C)n2)CCCC1`: the cytotoxicity at 10 µM was -5.22%.

As to `CC(=O)N1CCC(NC(=O)c2ccc3c(c2O)OC(C)(C)C3)CC1`, the cytotoxicity at 10 µM was 0.519%.

Consider `CS(=O)(=O)c1ccc(NC(=O)N2CCc3sccc3C2)cn1`, for which the cytotoxicity at 10 µM came to 85.1%.

Consider `CSc1cc2c(cc1NC(=O)NCC(C)(C)C(N)=O)OCCO2`, for which the cytotoxicity at 10 µM was -10.9%.

As to `COCC1COCCC12CCN(S(=O)(=O)c1ccccc1C)CC2` (stereo not given), the cytotoxicity at 10 µM was -5.42%.

Take `CCS(=O)(=O)N1C[C@@H](c2ccccc2)[C@@]2(CCNC2=O)C1`: the cytotoxicity at 10 µM is -108%.

Take `Cn1cccc1C(=O)N1C[C@H]2CN(CCN3CCCC3)C(=O)[C@H]2C1`: the cytotoxicity at 10 µM is -119%.

In the case of `CN(C)C(=O)CNC(=O)c1ccn(-c2ccc3ccccn23)n1`, the cytotoxicity at 10 µM was found to be 0.74%.

`CN(C)[C@@H]1CCN(C(=O)c2ccsc2)[C@H]1Cc1cnn(C)c1`: the cytotoxicity at 10 µM is -6.18%.

With `COCC(C)NCc1nc(-c2ccc(C)cc2)c(-c2ccccn2)[nH]1` (stereo not given), the cytotoxicity at 10 µM was -3.81%.

Turning to `CNC(C(=O)N1CCC(c2nccn2C(C)C)CC1)c1ccccc1` (stereo not given), the cytotoxicity at 10 µM worked out at 0.258%.

Regarding `C=C(C)COc1ccccc1C(=O)N1CCC(C(=O)NCC)C1` (stereo not given), the cytotoxicity at 10 µM worked out at 8.89%.

`Oc1ccccc1N1CCN(c2ncnc3sc4c(c23)CCNC4)CC1`: the cytotoxicity at 10 µM turned out to be 4.36%.

Regarding `CCCn1c(C)c(CC(=O)N(C)CCO)c2c1CC(C)(C)CC2=O`, the cytotoxicity at 10 µM was -3.64%.

As to `OCC1CCN(C[C@@H]2CN(C3Cc4ccccc4C3)C[C@@H]2CO)CC1`, the cytotoxicity at 10 µM was -2.02%.

For `Cc1cc(-c2nn(C)c(Cl)c2CN2CCCCC(N)C2)no1` (stereo not given), the cytotoxicity at 10 µM was -2.1%.

For the molecule `CCc1c(C)sc2ncnc(N3C[C@H](O)[C@@H](N4CCCC4)C3)c12`, the cytotoxicity at 10 µM was -4.36%.

For the molecule `Cc1cc(N2CCCN3CCC[C@H]3C2)n2nc(C)c(C)c2n1`, the cytotoxicity at 10 µM was determined as 4.37%.

On to `COc1ccc(C(=O)N2CCOC(Cc3cccc(C(F)(F)F)c3)C2)o1` (stereo not given), for which the cytotoxicity at 10 µM was -0.869%.

Consider `O=C1CCC2(CCCN(C(=O)c3ccoc3)C2)CN1CCc1c[nH]cn1` (stereo not given), for which the cytotoxicity at 10 µM was 4.54%.

For the molecule `CCOCCCNc1nc2c(s1)c(C)nn2C`, the cytotoxicity at 10 µM came to 1.54%.

As for `CC(C)N1CCCC(C(=O)N2CCN(c3cnn(C)c(=O)c3)CC2)C1` (stereo not given), the cytotoxicity at 10 µM is -3.75%.

Take `CCc1nc(C)sc1CN1CC[C@](C)(O)[C@H](C)C1`: the cytotoxicity at 10 µM was -2.11%.

`CCN(Cc1noc(C2CC2)n1)C(=O)c1onc2ccccc12`: the cytotoxicity at 10 µM was 1.61%.

`CCn1c(C2CCN(C(=O)c3ccc4sc(C)nc4c3)CC2)n[nH]c1=O`: the cytotoxicity at 10 µM was -18%.

As for `CCC[C@H]1CN(c2nc(CO)cs2)C[C@@H]1NC(=O)C1CCC1`, the cytotoxicity at 10 µM was 6.07%.

On to `CN(Cc1noc2c1CCCC2)C(=O)C1CCOc2ccccc2C1` (stereo not given), for which the cytotoxicity at 10 µM is -7.11%.

`Cc1cc(N(C)CCn2ccnc2C)n2nccc2n1`: the cytotoxicity at 10 µM is 4.09%.

As for `O=C(CCc1cn[nH]c1)N1CCC(C2CCN(c3ncccn3)CC2)C1` (stereo not given), the cytotoxicity at 10 µM is 10.2%.

Consider `CN(Cc1cc(C(C)(C)C)n[nH]1)C(=O)c1ccc2nccn2c1`, for which the cytotoxicity at 10 µM is -7.01%.

For the molecule `CCC1c2cccn2CCN1C(=O)c1ccc2nonc2c1` (stereo not given), the cytotoxicity at 10 µM was -13.2%.

Take `Cc1nsc(NC(=O)N2CCN(Cc3ccc(F)cc3)C(=O)C2)n1`: the cytotoxicity at 10 µM is 1.07%.

Take `OCCN1CCN(Cc2coc(-c3cccc(F)c3)n2)CC1`: the cytotoxicity at 10 µM was -21.6%.

For `CC(=O)c1ccc(N2CCN(C(=O)NCc3cc[nH]n3)CC2)cc1`, the cytotoxicity at 10 µM is -2.17%.

Regarding `COc1c(CNC2CCN(C(=O)C(C)C)CC2)c(C(C)C)nn1C`, the cytotoxicity at 10 µM turned out to be 1.25%.

As to `CC(C(=O)N1CCCN(Cc2cnn(C(C)C)c2)CC1)n1ccnc1` (stereo not given), the cytotoxicity at 10 µM was -11.8%.

Take `COc1ncccc1CNC(=O)N(Cc1ccc(F)cc1F)C1CC1`: the cytotoxicity at 10 µM amounted to 0.139%.

As to `COCCNC(=O)CN1CCC(N2CCN(C)C2=O)CC1`, the cytotoxicity at 10 µM is 0.621%.

Consider `OC(COCc1ccccc1Cl)CN1CCC(c2ccn[nH]2)CC1` (stereo not given), for which the cytotoxicity at 10 µM is -15.1%.

As to `CCc1ncc2c(n1)CN(C(C)C(=O)Nc1ccc(Cl)cn1)CC2` (stereo not given), the cytotoxicity at 10 µM was -0.915%.

`Cc1nc(CN(C)C2CCN(Cc3nc4ccccc4n3C)C2)no1` (stereo not given): the cytotoxicity at 10 µM was -9.26%.

For the molecule `CCC(CC)NC(=O)Cn1cc(-c2ccccc2)cn1`, the cytotoxicity at 10 µM was -0.0581%.

Take `O=C1CCC2(CCC(NCc3cccnc3)CC2)N1Cc1ccccc1` (stereo not given): the cytotoxicity at 10 µM was -2.04%.

For the molecule `COc1cc(N2CCCn3cnc(COC(C)C)c3C2)ncn1`, the cytotoxicity at 10 µM was -5.3%.

As for `Cc1oncc1C(=O)N[C@@H]1CN(CC2CC2)C[C@@H]2CCCO[C@@H]21`, the cytotoxicity at 10 µM is -103%.

With `C[C@H]1CN(c2ccccn2)C[C@@]12CCN(Cc1cccnc1)C2=O`, the cytotoxicity at 10 µM is -1.16%.

On to `Cc1nc(CN2C(=O)CC[C@@H]3[C@H]2CCN3C(=O)c2ccccn2)cs1`, for which the cytotoxicity at 10 µM was -77.7%.

Take `C[C@@H]1CN(C(=O)c2ccc[nH]2)C[C@]12CCN(CCN1CCCC1)C2=O`: the cytotoxicity at 10 µM amounted to 10.4%.

Regarding `Cc1noc2nc(C3CCN(Cc4cccnc4)CC3)cc(C(F)F)c12`, the cytotoxicity at 10 µM is -2.5%.

As to `CN(C)CCNC(=O)c1nc2c(s1)CCCN2C(=O)C1CC1`, the cytotoxicity at 10 µM is -108%.

As for `c1cnc(N2CCO[C@H]3CN(CC4CCOCC4)C[C@H]32)nc1`, the cytotoxicity at 10 µM is -95.9%.

`CCS(=O)(=O)N1CCN(Cc2ccncc2)c2nc(C)ccc2C1`: the cytotoxicity at 10 µM is -70.8%.

For the molecule `Cc1ccnc(C(=O)N2C[C@@H]3CN(S(C)(=O)=O)CCO[C@@H]3C2)c1`, the cytotoxicity at 10 µM is -3.92%.

On to `CC(C)NC(=O)[C@H]1C[C@@H]2[C@@H](C1)OCCN2CC1CC1`, for which the cytotoxicity at 10 µM was -6.13%.

Regarding `COCCN1CCC2(CCCN(c3ncccn3)C2)C1` (stereo not given), the cytotoxicity at 10 µM stood at 1.36%.

On to `CC(=O)N1C[C@H]2CC[C@@H](C1)N(C(=O)CCc1n[nH]c3c1CCCC3)C2`, for which the cytotoxicity at 10 µM is 10.3%.

With `O=C(NCC1CCCCC1)N1C[C@@H]2C[C@H](C(=O)N3CCCC3)[C@H](C1)O2`, the cytotoxicity at 10 µM is -2.48%.
